Values after ≈ are worked out from the molar mass of the structure shown.
Key:
[1] = tested on: Trypanosoma brucei rhodesiense; test: Antitrypanosomal activity against Trypanosoma brucei rhodesiense; assay type: functional, organism-based
Trypanosoma cruzi = test: Antitrypanosomal activity against Trypanosoma cruzi in rat L6 cells; assay type: functional, organism-based
Plasmodium falciparum = test: Antiplasmodial activity against chloroquine and pyrimethamine-resistant Plasmodium falciparum K1 in erythrocytes by [3H]hypoxanthine uptake; assay type: functional, organism-based
L6 = test: Cytotoxicity against rat L6 cells; assay type: cell-based
Summary of the method: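 Rat skeletal myoblast (L-6) line; cytotoxicity values reported in µg/mL.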

**Q.** How did the IC50 [1] turn out when `COc1cccc2c(-c3ccc4cc(C)nc(C)c4c3O)c(C)cc(OC)c12` was run?
**A.** 5.6 µg/mL (≈ 15 µM)

**Q.** What about the IC50 (Trypanosoma cruzi) of the same compound?
**A.** 54 µg/mL (≈ 145 µM)

**Q.** What about the IC50 (Plasmodium falciparum) of the same compound?
**A.** 3.9 µg/mL (≈ 10.4 µM)

**Q.** For `O=C(Cn1ccnc1[N+](=O)[O-])NCc1ccccc1` [BENZNIDAZOLE], which IC50 (Trypanosoma cruzi) is on record?
**A.** 0.55 µg/mL (≈ 2.11 µM)

**Q.** For `COc1ccc(-c2ccc3cc(C)nc(C)c3c2O)c2cc(C)cc(OC)c12` [DIONCOPHYLLEINE D], which IC50 [1] is on record?
**A.** 4.7 µg/mL (≈ 12.6 µM)

**Q.** What about the IC50 (Trypanosoma cruzi) of the same compound?
**A.** 24.3 µg/mL (≈ 65.1 µM)

**Q.** And the IC50 (Plasmodium falciparum)?
**A.** 0.5 µg/mL (≈ 1.34 µM)

**Q.** Which results are given for `COc1cc(C)c(-c2ccc3cc(C)nc(C)c3c2O)c2cccc(O)c12` [ENT-DIONCOPHYLLEINE A]?
**A.** IC50 (L6): 20.6 µg/mL (≈ 57.3 µM); IC50 [1]: 1.4 µg/mL (≈ 3.9 µM); IC50 (Trypanosoma cruzi): 21.8 µg/mL (≈ 60.7 µM); IC50 (Plasmodium falciparum): 3.1 µg/mL (≈ 8.62 µM)

Reference: ChEMBL document CHEMBL1158754, “ent-Dioncophylleine A and related dehydrogenated naphthylisoquinoline alkaloids, the first Asian dioncophyllaceae-type alkaloids, from the "new"plant species Ancistrocladus benomensis” (J Nat Prod, 2005)
